Most compounds without a hit are left out; they make up all but 5.8% or so of the library.
IDH1 R132H inh: blocks human IDH1 R132H reductase activity. O75874. diaphorase/resazurin fluorescence, 60 min. inhibition, % at 10 µM. 0.18% of 70,000 active. AID 624101; in the data active = inhibition above about 34%; inconclusive = no clear call, values can overlap the other calls; inactive = below about 11%;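 note: 0% = DMSO and 100% = no enzyme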
Target sequence (O75874 whole entry R132H): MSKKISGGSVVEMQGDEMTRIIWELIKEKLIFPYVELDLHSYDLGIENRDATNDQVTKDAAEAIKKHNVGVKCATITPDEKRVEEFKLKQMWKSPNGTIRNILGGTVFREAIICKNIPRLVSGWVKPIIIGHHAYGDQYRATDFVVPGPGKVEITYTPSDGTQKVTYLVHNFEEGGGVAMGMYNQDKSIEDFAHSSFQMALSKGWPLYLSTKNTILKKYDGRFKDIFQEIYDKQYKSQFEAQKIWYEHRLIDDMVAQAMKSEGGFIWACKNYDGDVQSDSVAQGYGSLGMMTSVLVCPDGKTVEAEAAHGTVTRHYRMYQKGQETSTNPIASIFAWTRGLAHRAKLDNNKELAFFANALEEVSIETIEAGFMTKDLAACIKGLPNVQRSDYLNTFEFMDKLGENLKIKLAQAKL
Pf Dd2 growth: blocks growth of Plasmodium falciparum Dd2 parasites; P. falciparum Dd2 growth, SYBR Green, 72 h; active compounds read low; activity change, % at 10 µM; 2.3% of 94,000 active; in the data active = activity change below about -80%; inconclusive = no clear call, values can overlap the other calls
GASC1 inh: KDM4C (human) demethylase inhibition; AID 720574; inhibition, % at 12.5 µM; 0.15% of 96,000 active; Q9H3R0; GST-KDM4C 2-372, H3K9me3 peptide, LANCE TR-FRET;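 active = mean replicate inhibition above about 25%, with at least 55% of replicates also reaching it, limit read from the data, passing the limit was not always enough; inconclusive = only one of those two conditions met; inactive = neither condition met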
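Test system – GST-tagged GASC-1 (JMJD2C) catalytic fragment, aa 2-372 · Medium – HEPES buffer, pH 7.5, plus ascorbate · Reagent – H3K9me3 peptide with Fe(II)/2OG · Compound – one test concentration per compound · Timing – 30 min reaction, 60 min detection, RT · Technique – TR-FRET with Eu antibody and ULight streptavidin, EDTA stop · Read-out basis – inhibition from TR-FRET ratio decrease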
T cruzi growth-1: inhibitors of T. cruzi proliferation; T. cruzi beta-gal in NIH3T3, GalScreen luminescence, 90 h; inhibition, % at 8.34 µM; 5.9% of 77,000 active;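 active = mean inhibition above about 93%, with at least 55% of replicates each passing it, limit read from the data, passing the limit was not always enough; inconclusive = only one of those two conditions holds; inactive = neither condition holds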
T cruzi growth-2: blocks T. cruzi growth in NIH3T3 host cells; shares compounds with T cruzi growth-1; T. cruzi beta-gal in NIH3T3, GalScreen luminescence, 90 h; inhibition, % at 8.35 µM; 72% of 5,600 active; AID 651739;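 active = mean replicate inhibition above about 95% and at least 55% of replicates individually reaching it, limit read from the data; inconclusive = only one of the two criteria is met; inactive = neither criterion is met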
T cruzi growth-3: inhibitors of T. cruzi proliferation | shares compounds with T cruzi growth-1 | T. cruzi beta-gal in NIH3T3, GalScreen luminescence, 90 h | inhibition, % at 2.09 µM | 21% of 5,600 active | AID 651740;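 active = mean inhibition above about 95%, with at least 55% of replicates also reaching it, limit read from the data; inconclusive = meets just one of the two conditions; inactive = meets neither condition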;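 note: plate controls were neutral control median for no effect and positive control median for full effect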
NIH3T3 tox: NIH/3T3 (mouse) viability loss | shares compounds with T cruzi growth-1 | NIH/3T3 viability, CellTiter-Glo ATP luminescence, 90 h | cytotoxicity (signal decrease), % at 8.35 µM | 14% of 5,600 active | AID 651742;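 active = mean signal decrease across replicates above about 35% based on untreated-well scatter, with enough replicates individually passing, limit read from the data; inconclusive = no rule stated though some were filed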;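 note: 0% = median of neutral control wells and 100% = median of positive control wells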
3T3 cytotox 2: cytotoxicity in mouse NIH/3T3 fibroblasts. shares compounds with T cruzi growth-1. NIH/3T3 viability, CellTiter-Glo ATP luminescence, 90 h. inhibition, % at 24.9 µM. 56% of 5,600 active. AID 651744;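 active = mean loss of cell viability signal at or above a set limit, and enough replicates individually reaching it; inconclusive = meets only the mean limit or only the replicate share; inactive = meets neither condition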;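 note: 0% = median of neutral control wells and 100% = median of positive control wells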
An asterisk follows results filed as active.

Screening Clc1ccc(COc2ccccc2CNc2ncn[nH]2)c(Cl)c1 returned IDH1 R132H inh -0.7.
Cc1ccccc1S(=O)(=O)N1CCCCN2[C@H](CO)[C@@H](c3ccc(-c4cccc(F)c4)cc3)[C@H]2C1 was read as Pf Dd2 growth -39.8, GASC1 inh -0.9, T cruzi growth-1 106.3*, T cruzi growth-2 103.5*, T cruzi growth-3 59.2, NIH3T3 tox 18.2 and 3T3 cytotox 2 75.8*.
For COc1ccc(S(=O)(=O)Nc2ccc3c(c2)C(=O)N([C@H](C)CO)C[C@@H](C)[C@@H](CN(C)Cc2ccc(Cl)c(Cl)c2)O3)cc1 the results were IDH1 R132H inh 0.6, Pf Dd2 growth 15.9, GASC1 inh -0.9 and T cruzi growth-1 72.3.
CN1c2ccc(-c3ccccc3)cc2[C@@H]2[C@@H](CCN2C(=O)Cc2cccnc2)[C@@H]1CO was read as Pf Dd2 growth -0.3, GASC1 inh 0.0, T cruzi growth-1 106.0*, T cruzi growth-2 108.8*, T cruzi growth-3 71.0, NIH3T3 tox 2.1 and 3T3 cytotox 2 1.4.
C[C@@H]1CCCCO[C@H](CN(C)CC2CC2)[C@H](C)CN([C@@H](C)CO)C(=O)c2cc(NC(=O)C3CCCCC3)ccc2O1 was read as IDH1 R132H inh 2.6 and GASC1 inh -1.5.
COc1ccccc1S(=O)(=O)N1CC[C@@H]2[C@@H](CO)N(C)c3ccc(-c4ccc(C#N)cc4)cc3[C@@H]21 was read as Pf Dd2 growth -19.3, GASC1 inh -8.5 and T cruzi growth-1 23.0.
`O=C(c1ccc(F)cc1)N1CCCCN2[C@@H](CO)[C@H](c3ccc(-c4ccc(F)cc4)cc3)[C@@H]2C1` gave Pf Dd2 growth 1.6, T cruzi growth-1 104.4*, T cruzi growth-2 88.6, T cruzi growth-3 18.6, NIH3T3 tox 43.9* and 3T3 cytotox 2 105.8*.
Screening CCc1cc(C(=O)OC)c(NC(=S)Nc2ccc(S(=O)(=O)N3CCOCC3)cc2)s1 returned IDH1 R132H inh 0.2.
For COc1ccc(NC(=O)Nc2ccc3c(c2)C(=O)N([C@@H](C)CO)C[C@H](C)[C@@H](CN(C)C(=O)C2CCCCC2)OCCCC[C@@H](C)O3)cc1 the results were IDH1 R132H inh 0.4, Pf Dd2 growth inconclusive, GASC1 inh 0.4, T cruzi growth-1 95.2*, T cruzi growth-2 103.9*, T cruzi growth-3 4.6, NIH3T3 tox 0.5 and 3T3 cytotox 2 -28.3.
For CC(=O)c1cccc(NC(=O)Cn2nc(C)c([N+](=O)[O-])c2C)c1 the results were IDH1 R132H inh -0.4.
For CCOC(=O)[C@H](CCc1ccccc1)N[C@H](C)C(=O)N1C2CCCCC2C[C@H]1C(=O)O (stereo not given in full) the results were IDH1 R132H inh 0.1.
For Cc1ccc(S(=O)(=O)N(C)C[C@H]2Oc3c(cccc3N(C)C)C(=O)N([C@H](C)CO)C[C@@H]2C)cc1 the results were IDH1 R132H inh -5.3, Pf Dd2 growth -0.2, GASC1 inh -1.0, T cruzi growth-1 inconclusive, T cruzi growth-2 98.7*, T cruzi growth-3 15.2, NIH3T3 tox 8.2 and 3T3 cytotox 2 27.8*.
`O=C(C1CCC1)N1CCCCN2[C@@H](CO)[C@@H](c3ccc(C#CC4(O)CCCC4)cc3)[C@@H]2C1` gave Pf Dd2 growth 34.7, GASC1 inh -0.6, T cruzi growth-1 inconclusive, T cruzi growth-2 88.9, T cruzi growth-3 54.3, NIH3T3 tox 5.4 and 3T3 cytotox 2 0.2.
`Cc1ccccc1-c1ccc([C@H]2[C@@H](CO)N3CCCCN(C(=O)Nc4ccccc4)C[C@@H]23)cc1` gave Pf Dd2 growth 14.3, GASC1 inh -3.8 and T cruzi growth-1 -6.3.
Screening C[C@H]1CCCCO[C@H](CN(C)Cc2ccc(C(F)(F)F)cc2)[C@@H](C)CN([C@@H](C)CO)C(=O)c2cc(NC(=O)Nc3ccc(F)cc3)ccc2O1 returned Pf Dd2 growth -1.9, GASC1 inh -1.5 and T cruzi growth-1 90.8.
Screening Cc1ccc(S(=O)(=O)N(C)c2ccc(C(=O)Nc3cccc(N(C)S(C)(=O)=O)c3)cc2)cc1 returned IDH1 R132H inh -0.3.
O=C1C(=O)N(CCCn2ccnc2)C(c2cccc(Br)c2)C1C(=O)c1ccco1 (stereo not given) was read as IDH1 R132H inh 3.2.
Screening CN(C)C(=O)c1cccc(-c2ccc([C@H]3[C@@H](CO)N4CCCCN(CCC(F)(F)F)C[C@H]34)cc2)c1 returned Pf Dd2 growth -16.8, GASC1 inh -0.6, T cruzi growth-1 102.8*, T cruzi growth-2 98.7*, T cruzi growth-3 71.8, NIH3T3 tox -21.7 and 3T3 cytotox 2 29.0.
`O=C(NCCCn1cc(C(=O)NO)nn1)Nc1ccccc1` gave IDH1 R132H inh 0.2.
`CSc1nc(C)cc(OCC(=O)N2CCCCC2)n1` gave IDH1 R132H inh 0.1.
C[C@H]1CCCCO[C@H](CN(C)Cc2ccc3c(c2)OCO3)[C@@H](C)CN([C@@H](C)CO)C(=O)c2cc(NC(=O)Nc3ccc(F)cc3)ccc2O1 was read as IDH1 R132H inh 2.0, Pf Dd2 growth -75.0, GASC1 inh 0.0, T cruzi growth-1 109.4*, T cruzi growth-2 101.9*, T cruzi growth-3 98.9*, NIH3T3 tox 28.1 and 3T3 cytotox 2 104.3*.
C[C@@H]1CN([C@H](C)CO)C(=O)c2cc(NC(=O)CCC(F)(F)F)ccc2O[C@H]1CN(C)CC1CCCCC1 was read as IDH1 R132H inh 2.5, Pf Dd2 growth 10.8, GASC1 inh 0.4, T cruzi growth-1 100.8*, T cruzi growth-2 -27.0, T cruzi growth-3 -36.4, NIH3T3 tox -20.8 and 3T3 cytotox 2 -4.7.
For C/C=C/c1ccc2c(c1)O[C@@H](CN(C)C(=O)Nc1ccc(C(F)(F)F)cc1)[C@@H](C)CN([C@H](C)CO)S2(=O)=O the results were IDH1 R132H inh -0.4, Pf Dd2 growth -28.9, GASC1 inh -0.3, T cruzi growth-1 110.1*, T cruzi growth-2 100.8*, T cruzi growth-3 81.0, NIH3T3 tox 59.0* and 3T3 cytotox 2 51.9*.
Screening CO[C@H]1CN(C)C(=O)c2cc(NS(=O)(=O)c3cccc(F)c3)ccc2OC[C@H](C)N(Cc2cc(F)ccc2F)C[C@@H]1C returned IDH1 R132H inh 0.3, Pf Dd2 growth -41.3, GASC1 inh -1.4, T cruzi growth-1 111.8*, T cruzi growth-2 104.7*, T cruzi growth-3 92.5, NIH3T3 tox -34.1 and 3T3 cytotox 2 -26.5.
Screening C[C@@H]1CCCCO[C@H](CN(C)C(=O)CCC(F)(F)F)[C@H](C)CN([C@@H](C)CO)C(=O)c2cc(NS(=O)(=O)c3ccc(Cl)cc3)ccc2O1 returned IDH1 R132H inh -0.2, Pf Dd2 growth -2.2, T cruzi growth-1 104.4*, T cruzi growth-2 102.6*, T cruzi growth-3 68.1, NIH3T3 tox 11.2 and 3T3 cytotox 2 71.6*.
COc1cccc(NC(=O)N(C)C[C@H]2Oc3cc(-c4ccccc4F)ccc3S(=O)(=O)N([C@H](C)CO)C[C@@H]2C)c1 was read as IDH1 R132H inh -0.3, Pf Dd2 growth -41.4, GASC1 inh -1.7, T cruzi growth-1 inconclusive, T cruzi growth-2 97.9*, T cruzi growth-3 -20.5, NIH3T3 tox 7.4 and 3T3 cytotox 2 inconclusive.
C[C@@H]1CCCCO[C@@H](CN(C)CC2CC2)[C@@H](C)CN([C@H](C)CO)C(=O)c2cc(NC(=O)Nc3ccc4c(c3)OCO4)ccc2O1 was read as Pf Dd2 growth inconclusive, GASC1 inh -0.4 and T cruzi growth-1 25.4.
Cc1cc2nn(-c3ccc(F)cc3)nc2cc1NC(=O)COc1ccc(Br)cc1 was read as IDH1 R132H inh 0.3.
